SENP8 block-1: blocks human SENP8 cleavage of Nedd8 substrate. actives 0.64% (n = 360,000). inhibition, % at 20 µM. Q96LD8. recombinant SENP8, Nedd8 substrate fluorescence. AID 602440; in the data active = inhibition mostly above about 40%, no sharp cut-off; inactive = mostly below about 27%
SENP6 inh: SENP6 protease inhibition; Q9GZR1; Recombinant SENP6 catalytic domain, aminoluciferin luminescence; inhibition, % at 10 µM; actives 1.8% (n = 330,000);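 active = inhibition above about 50% at the single tested dose, limit read from the data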;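 note: plate controls were DMSO wells with enzyme for no effect and DMSO wells lacking enzyme for full effect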
Target sequence (Q9GZR1 628-1112 limits assumed): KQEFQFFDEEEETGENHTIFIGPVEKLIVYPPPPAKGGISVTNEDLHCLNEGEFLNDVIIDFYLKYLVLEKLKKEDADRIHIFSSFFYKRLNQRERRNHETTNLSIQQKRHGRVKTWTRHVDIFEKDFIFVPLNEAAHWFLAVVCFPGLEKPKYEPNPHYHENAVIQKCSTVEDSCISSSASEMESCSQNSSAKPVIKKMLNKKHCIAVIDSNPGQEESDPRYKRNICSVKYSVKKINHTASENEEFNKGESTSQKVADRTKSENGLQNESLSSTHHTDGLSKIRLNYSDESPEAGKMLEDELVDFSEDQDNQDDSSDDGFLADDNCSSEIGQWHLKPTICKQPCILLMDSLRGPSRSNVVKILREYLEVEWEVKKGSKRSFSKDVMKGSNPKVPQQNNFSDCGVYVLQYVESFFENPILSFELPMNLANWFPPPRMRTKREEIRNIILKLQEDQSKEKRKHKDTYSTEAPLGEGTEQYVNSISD
SENP8 block-2: blocks the human protease SENP8; inhibition, % at 10 µM; Q96LD8; actives 1.2% (n = 330,000); purified SENP8, Z-RLRGG-aminoluciferin cleavage, luminescence; in the data active = inhibition above about 50%
Platelet DG rel: platelet dense granule release activity. human platelet-rich plasma, SFLLRN dense granule ATP release, luminescence. inhibition, %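 (compounds screened at 7.5 µM in platelet-rich plasma)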. actives 0.22% (n = 300,000);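 active = mean replicate score, as percent of positive control, at or above 50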
SENP1 inh: blocks the human SENP1 SUMO protease catalytic domain. inhibition, % at 10 µM. recombinant SENP1 catalytic domain, CyPet-SUMO1-YPet FRET cleavage. Q9P0U3. actives 0.21% (n = 360,000). AID 624204;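 active = inhibition at least 30% at 10 µM, raw YFP signal under a set limit, fluorescence ratio 0.5 to 1.5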;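 note: 0% = enzyme with DMSO and 100% = no enzyme wells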
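Material: hSENP1 catalytic domain, recombinant; medium: Tris pH 8 with BME, BSA, NP40 and catalase; compound: single concentration of 10 µM compound, 0.5% DMSO final; technique: FRET read of cyan and yellow fluorescence; timing: 50 min enzyme reaction, room temperature, light-protected; reagent: SFCypet-SUMO1-SFYpet substrate at 25 nM; control set: no-enzyme low, enzyme-DMSO high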
SENP7 inh: inhibitors of human SENP7 protease | AID 434973 | Q9BQF6 | inhibition, % at 5 µM | actives 1.5% (n = 330,000) | recombinant SENP7, Z-RLRGG-aminoluciferin luminescence, 40 min;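 active = inhibition above about 50% at the single test dose, limit read from the data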;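 note: plate controls were DMSO with enzyme for no effect and no enzyme buffer wells for full effect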
SENP8 inh conf: confirmation of human SENP8 protease inhibitors; shares compounds with SENP8 block-1; purified SENP8, Nedd8-AMC/pro-Nedd8 cleavage fluorescence, 30 min; inhibition, % at 25 µM; actives 15% (n = 1,400); in the data active = inhibition mostly above about 39%, no sharp cut-off; inactive = mostly below about 34%
* hit, by the source's call; · = no result shown. An excerpt weighted towards active compounds, which were near 2.6% of everything screened.

SMILES	SENP8 block-1	SENP6 inh	SENP8 block-2	Platelet DG rel	SENP1 inh	SENP7 inh	SENP8 inh conf
O=C(NCc1ccc2c(c1)OCO2)Nc1cccc(Cl)c1	0	20	7	-5	0	10	·
COc1cc(-c2nccc3cc4c(cc23)OCO4)cc(OC)c1OC	-105	·	·	·	-2	·	·
COc1ccc(NC(C)=O)cc1S(=O)(=O)N(C)Cc1c(C)nn(-c2ccccc2)c1C	2	-12	8	·	-1	-5	·
CCOC(=O)c1ccc(N2CSC3=C(C#N)C(c4ccc(OC)cc4OC)CC(=O)N3C2)cc1 (stereo not given)	52*	-14	-7	5	0	13	12
CNc1ccc(/C=C/C(=O)c2cccc3ccccc23)cc1[N+](=O)[O-]	47*	-12	8	-5	7	3	13
Cc1cccc(C2c3[nH]c4ccccc4c3CCN2C(=O)c2cc(CC(C)C)nc(C)n2)n1 (stereo not given)	4	-10	3	7	-12	8	·
CC(=O)c1cnc(Nc2ccccc2)s1	-364	6	1	1	-1	1	·
Cc1ccc(-n2nnnc2SCC(=O)N2CCc3ccccc3C2)c(C)c1	14	8	-5	1	4	-3	·
O=C(Cn1c(=O)n(CCC(=O)N2CCc3ccccc3C2)c(=O)c2ccccc21)NCC1CCCO1 (stereo not given)	62*	·	·	-1	-4	·	16
COc1cccc(C=Nc2ccc3c(c2)OCCO3)c1O	53*	-29	-25	28	8	-3	30
CC(C)c1ccc2nc(N)sc2c1	16	-3	-6	18	3	-4	·
CC(=O)C1=C(O)C(=O)N(c2ccc(O)cc2)C1c1ccc([N+](=O)[O-])cc1 (stereo not given)	14	-8	2	0	3	5	·
CCN(CC)CC(=O)Nc1ccc2c(c1)N(C(=O)CN(CC)CC)c1ccccc1CC2	40*	7	4	-6	-2	7	55*
Cc1[nH]c2ccccc2c1/C=C/c1cc[n+](C)cc1	44*	·	·	3	6	·	32
Cc1ccc(C)c(Nc2c([N+](=O)[O-])ccc3nonc23)c1	45*	-12	-8	-1	4	-15	18
CC1(C)CC2(CCO1)C(Nc1ccccc1)=NC(=S)N2CC(N)=O (stereo not given)	45*	-7	1	5	2	-3	12
O=C(NNc1ccccc1[N+](=O)[O-])Nc1cccc(Cl)c1	40*	-5	1	-7	2	2	25
CN(CC(=O)Nc1ccc(Cl)c(C(F)(F)F)c1)C(=O)c1cc(-c2ccncc2)nc2ccccc12	6	-8	2	13	0	1	·
Cc1csc(NC(=O)c2cccc(C)c2C)n1	6	-3	-4	4	-1	3	·
COc1ccccc1NC(=O)COc1ccc(/C=N/NS(=O)(=O)c2ccc(C)cc2)cc1	47*	-23	-4	-2	2	-2	14
CC1CCCCC1NC(=O)CCCCCn1c(=S)[nH]c2ccccc2c1=O (stereo not given)	15	-11	2	5	2	1	·
Clc1ccc(-c2nnc(-c3cccnc3)o2)cc1	19	9	-4	0	2	-1	·
O=C(Nc1nccs1)C1CCCCN1S(=O)(=O)c1ccccc1 (stereo not given)	45*	14	1	7	1	-6	-1
CCOC(=O)N(C)C[C@@H]1OCc2cn(nn2)CCCC(=O)N([C@@H](C)CO)C[C@H]1C	3	·	·	·	0	·	·
C=CCC1(Cl)C(=O)C(Cl)=C(N2CCOCC2)C1(OC)OC (stereo not given)	8	-9	-1	-29	2	-4	·
SMILES	SENP8 block-1	SENP6 inh	SENP8 block-2	Platelet DG rel	SENP1 inh	SENP7 inh	SENP8 inh conf
Cn1cc(C(=O)c2ccc(Cl)cc2Cl)cc1C(=O)O	15	1	-5	1	2	-2	·
CC1=NCCN1CCNC(=O)Nc1cc(C)cc(C)c1	31	-16	5	4	3	8	·
CCN(CC)CCN1C(=O)C2C(C(=O)Nc3cccc(C)c3)C3C=CC2(O3)C1C(=O)NC1CCCC(C)C1C (stereo not given)	14	-7	6	3	3	7	·
Cn1nnnc1P(=O)(c1ccccc1)c1ccccc1	10	11	4	-1	1	-3	·
CC1CC(=O)Nc2cc([N+](=O)[O-])ccc2N1 (stereo not given)	44*	-8	1	0	2	3	30
C[C@H](CO)N1C[C@H](C)[C@@H](CN(C)C(=O)NC2CCCCC2)Oc2ccc(NC(=O)NC3CCCCC3)cc2C1=O	6	-7	0	·	0	-5	·
CNC(=O)/C(C#N)=C1/SC(Cc2ccc(F)cc2)C(=O)N1c1ccccc1 (stereo not given)	22	-2	-10	-18	6	0	·
Cc1ccc(-c2nnc(-c3cccnc3)o2)cc1	-1	-22	-8	16	-1	-11	·
OCc1ccccc1O[C@@H]1O[C@H](CO)[C@@H](O)[C@H](O)[C@H]1O	49*	-3	2	-2	2	-3	3
Cc1[nH][nH]c(=O)c1C(c1c(C)[nH][nH]c1=O)c1cn(Cc2ccccc2Cl)c2ccccc12	79*	·	·	0	0	·	73*
Cc1cc(C)cc(N=Cc2c(O)c3ccccc3oc2=O)c1	-422	27	5	5	-35	-7	·
Cc1nn(Cc2ccc(Cl)c(Cl)c2)c(C)c1NC(=O)c1cc(CC(C)C)on1	24	4	-1	-7	-2	10	·
O=C(c1ccc(N2CCCC2)c([N+](=O)[O-])c1)N1CCc2ccccc2C1	50*	4	-4	16	3	-3	13
Cc1cccc(C)c1NC(=O)C(c1ccccc1OC(F)(F)F)N1CCC(c2ccccc2)CC1 (stereo not given)	8	·	·	·	2	·	·
Nc1c(Br)cc(Br)c2c1[nH]c(=O)c1ccccc12	73*	·	·	·	7	·	12
COc1ccc(-c2nc(SCC(=O)Nc3c(F)cccc3F)n[nH]2)cc1	3	-38	-22	2	0	9	·
O=C(COC(=O)c1ccc([N+](=O)[O-])o1)NC1CCS(=O)(=O)C1 (stereo not given)	50*	-8	3	1	1	4	89*
Cc1ccc2sc(NNC(=O)c3cc(=O)c4ccccc4o3)nc2c1C	66*	96*	94*	-6	26	19	25
O=C1C2CCCCC2C(=O)N1c1ccc(NC2CCN(Cc3ccccc3)CC2)c([N+](=O)[O-])c1 (stereo not given)	44*	-10	-6	12	3	11	25
COc1ccc(OC)c(S(=O)(=O)N2CCN(C)CC2c2ccccc2)c1 (stereo not given)	12	-13	5	·	-1	-3	·
Cc1ccc2c(c1)nnn2C1CCN(S(=O)(=O)c2cccc(S(=O)(=O)N(C)C)c2)CC1	16	8	3	-1	1	6	·
COc1ccc(O)c(C(c2c(C)[nH][nH]c2=O)c2c(C)[nH][nH]c2=O)c1	76*	15	11	-1	6	4	47*

Screens: PubChem, several laboratories
